# Fewer inactive variants are shown than the library holds.
# B1: tRNA (parent)
# chain: GUUCCGUUGGCGUAAUGGUAACGCGUCUCCCUCCUAAGGAGAAGACUGCGGGUUCGAGUCCCGUACGGAACG
# Variants of: B1
# Assay: yeast fitness relative to wild type (ratio to wild type); higher = fitter; tRNA-Arg(CCU), competitive growth, 37 C, YPD
# Procedure, shortened: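 Genotype frequency changes were the basis for Darwinian fitness relative to wild type. The frequencies came from 100-nucleotide paired-end sequencing of gene amplicons from the start population and each end population of pooled yeast strains with tRNA-Arg(CCU) gene variants at the native locus. Competition ran in YPD at 37°C for 24 hours in six replicates, genotypes needed ≥ 100 starting reads, and estimates < 0.5 were set to 0.5.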
row,Variant,yeast fitness
1,U13G G58C G67C,0.603
2,U13G G63C,0.696
3,U13G G68A,0.798
4,U13G U16A C24U G44A C49G,≤ 0.5
5,U13G U16C A42U G44A C49A,≤ 0.5
6,U13G U26A,0.987
7,U13G U26G C33G U47A,0.602
8,U13G U26G G52A,≤ 0.5
9,U13G U28A C30A,≤ 0.5
10,U13G U28A C30A C61G,≤ 0.5
11,U13G U28A C49A C55U C60U C61U,≤ 0.5
12,U13G U28C,0.867
13,U13G U28G,0.59
14,U13G U28G A57U A65C A69C,≤ 0.5
15,U13G U28G C61U,0.523
16,U13G U32A C46U,0.577
17,U13G U32C C33U C62U A65G,≤ 0.5
18,U13G U32G A45G C49U A70U,≤ 0.5
19,U13G U35C A70U,0.508
20,U13G U35G A40G,0.676
21,U13G U35G A40G C61A,≤ 0.5
22,U13G U54A G68C,≤ 0.5
23,U13G U54C G56A,0.563
24,A14C A15C A21U A57G,≤ 0.5

row,Variant,yeast fitness
1,A14C A15C C34G A43C C49A,0.627
2,A14C A15C G25C A57C C62G A69G,≤ 0.5
3,A14C A15G,0.675
4,A14C A15G A42G,0.738
5,A14C A15U C62G,≤ 0.5
6,A14C A15U G17A C27U U32C U35G,≤ 0.5
7,A14C A20C,0.533
8,A14C A20C C34A A42U,≤ 0.5
9,A14C A20G A36G C55U G68C,≤ 0.5
10,A14C A20G C22U C49G G56C,≤ 0.5
11,A14C A20G C27U U64A G67A,0.566
12,A14C A20G G23A C29U U35C C55G,≤ 0.5
13,A14C A20U C66U,≤ 0.5
14,A14C A20U G25C A43C C66U,≤ 0.5
15,A14C A21C,0.609
16,A14C A21C C24U A36U A43U G58C,≤ 0.5
17,A14C A21C C27U,≤ 0.5
18,A14C A21C C46A,0.604
19,A14C A21G,0.713
20,A14C A21U A45C A57G,≤ 0.5
21,A14C A21U C24A A37U A45U,≤ 0.5
22,A14C A36G A69C,≤ 0.5
23,A14C A36G C62A,≤ 0.5
24,A14C A36G C62U,≤ 0.5

row,Variant,yeast fitness
1,A14C A36G G41A G48C U59C,0.7
2,A14C A36U A37G G52A A65U A70C,≤ 0.5
3,A14C A36U C60U A69U,≤ 0.5
4,A14C A36U G38A A65C,≤ 0.5
5,A14C A37C U54C,≤ 0.5
6,A14C A37G A45C,≤ 0.5
7,A14C A37G A57G,0.625
8,A14C A40C G41C C55A A70U,≤ 0.5
9,A14C A40C G68A,≤ 0.5
10,A14C A40C U64C,0.622
11,A14C A40G,0.596
12,A14C A40U,0.587
13,A14C A40U A43C,0.564
14,A14C A42C C49A A70U,0.588
15,A14C A42C U47C,≤ 0.5
16,A14C A42G A57U,≤ 0.5
17,A14C A42G U47C,≤ 0.5
18,A14C A42U C55G,≤ 0.5
19,A14C A42U C55G U59A,0.612
20,A14C A42U C60G A70G,≤ 0.5
21,A14C A42U G44C,≤ 0.5
22,A14C A43C A57G C66U,≤ 0.5
23,A14C A43G A69C,≤ 0.5
24,A14C A43G U59C C62A,≤ 0.5

row,Variant,yeast fitness
1,A14C A43U C61U,≤ 0.5
2,A14C A43U G63C,≤ 0.5
3,A14C A45C C49G U54C C66U,≤ 0.5
4,A14C A45U A70G,0.561
5,A14C A45U G48A C66G,≤ 0.5
6,A14C A45U G50C G68C,≤ 0.5
7,A14C A57C,0.516
8,A14C A57G A69U,≤ 0.5
9,A14C A57U C61U,≤ 0.5
10,A14C A65G A69U,0.634
11,A14C A69G,0.692
12,A14C C22A A37U,0.646
13,A14C C22A C46A U64C,≤ 0.5
14,A14C C22A U59C C62A,≤ 0.5
15,A14C C22G,0.701
16,A14C C22G A37C,≤ 0.5
17,A14C C22G G25C G44A,≤ 0.5
18,A14C C22G G25C G44A C61G,0.543
19,A14C C22G G63A,0.642
20,A14C C22G U26G C55A A65G,≤ 0.5
21,A14C C22U,0.61
22,A14C C22U C24U U53A,≤ 0.5
23,A14C C22U C66U,≤ 0.5
24,A14C C24A,≤ 0.5

row,Variant,yeast fitness
1,A14C C24A C27G C46G A65G,≤ 0.5
2,A14C C24A G52A U53A A57C,0.5
3,A14C C24A G67A,≤ 0.5
4,A14C C24A U32G G41C,0.501
5,A14C C24G A42G,≤ 0.5
6,A14C C24G G39A A43G,≤ 0.5
7,A14C C24U,0.666
8,A14C C24U A36G,0.591
9,A14C C24U A57G C60U G68C,≤ 0.5
10,A14C C24U C29U A40U G68U,≤ 0.5
11,A14C C24U C31G A36U,0.664
12,A14C C24U C31U A40U G44A,≤ 0.5
13,A14C C24U C31U U53C C61G,≤ 0.5
14,A14C C24U U26A G52C,≤ 0.5
15,A14C C24U U35C C55U,≤ 0.5
16,A14C C27A C31A,0.588
17,A14C C27G A69U,0.561
18,A14C C27G C46G,0.619
19,A14C C27G C46G A65G C66U,≤ 0.5
20,A14C C27G C46G C55G,≤ 0.5
21,A14C C27U C31U C33A G67C,0.541
22,A14C C27U C46U A70G,≤ 0.5
23,A14C C27U C55G A70U,0.613
24,A14C C29G,≤ 0.5

row,Variant,yeast fitness
1,A14C C29U A36G A45U,0.543
2,A14C C29U A36G A45U A70G,0.548
3,A14C C29U A36G A45U A70U,≤ 0.5
4,A14C C29U C31U A36G A45U A70G,≤ 0.5
5,A14C C29U C33G,0.527
6,A14C C30A,0.576
7,A14C C30A A69U,≤ 0.5
8,A14C C30A C31G,≤ 0.5
9,A14C C30A C31U A36U,≤ 0.5
10,A14C C30A C66U A70G,0.622
11,A14C C30G,0.508
12,A14C C30G A37G A45G U59C G67C,≤ 0.5
13,A14C C30U,0.622
14,A14C C30U A37C C62A,0.693
15,A14C C30U G41C A69U,≤ 0.5
16,A14C C30U G58A,≤ 0.5
17,A14C C31G A43C G51A,≤ 0.5
18,A14C C31G C62A A65U C66U,0.506
19,A14C C31U,0.706
20,A14C C31U A36U,0.631
21,A14C C31U A36U C55G,≤ 0.5
22,A14C C33A G41U C49U C66U,≤ 0.5
23,A14C C33G A42C G48A C60U,≤ 0.5
24,A14C C33G G44A C49A C55A,≤ 0.5

row,Variant,yeast fitness
1,A14C C33U,0.64
2,A14C C34A,0.565
3,A14C C34G A43U C62A,0.716
4,A14C C34G A43U G48A,≤ 0.5
5,A14C C34G A57U,0.518
6,A14C C34G C49A C61U,≤ 0.5
7,A14C C34U A37G,0.507
8,A14C C34U G39C,0.625
9,A14C C34U G39C C55U G56C,≤ 0.5
10,A14C C46A,0.641
11,A14C C46U,0.915
12,A14C C46U G67C,0.589
13,A14C C49U,0.715
14,A14C C49U U64A,0.556
15,A14C C55G,0.827
16,A14C C55U,0.645
17,A14C C60G A70U,≤ 0.5
18,A14C C60G C66U G68A,≤ 0.5
19,A14C C61U C66G,0.522
20,A14C C62G,0.599
21,A14C C62G C66U,≤ 0.5
22,A14C G17A G23A C29G A42C G56A C62U,≤ 0.5
23,A14C G17A G68A,0.522

# — the RNAGym collection of RNA variant scans (doi:10.1126/science.aae0568)
